Results published in ChEMBL document CHEMBL3526015, “Metabolism of the c-Fos/activator protein-1 inhibitor T-5224 by multiple human UDP-glucuronosyltransferase isoforms” (Drug Metab Dispos, 2011).

Tests used:
Liver microsome [1] = assay: Drug metabolism in human liver microsomes assessed as T-5224 hydroxyl O-glucuronide formation per mg protein after 10 to 60 mins by HPLC method; format: ADME
Outline: (§1)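 Pooled liver (0.5 mg protein/mL) or intestinal (0.25 mg protein/mL) microsomes in 50 mM Tris-HCl pH 7.5, 8 mM MgCl2, alamethicin, 2% DMSO. T-5224 at 1–50 μM, 5 min preincubation at 37°C, started with 2 mM UDPGA. Incubated 10 min, or 20 min for intestinal microsomes at 1–5 μM. Acetonitrile stop, glucuronides by HPLC at 290 nm. Triplicates fitted to a substrate-inhibition model.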

Liver microsome [2] = assay: Drug metabolism in human liver microsomes assessed as T-5224 hydroxyl O-glucuronide formation after 10 to 60 mins by HPLC method; format: ADME; outline: as §1
Liver microsome [3] = assay: Substrate inhibition of T-5224 hydroxyl O-glucuronide formation in human liver microsomes after 10 to 60 mins by HPLC method; outline: as §1
[4] = target: T1, UDP-glucuronosyltransferase 1A3 (Homo sapiens, UniProt P35503); assay: Drug metabolism assessed as Vmax/Km ratio for human UGT1A3-mediated T-5224 acyl O-glucuronide formation per mg protein after 10 to 60 mins in presence of UDP-glucuronic acid by HPLC method; format: ADME; conditions: recombinant enzyme
T1 sequence (P35503 whole entry): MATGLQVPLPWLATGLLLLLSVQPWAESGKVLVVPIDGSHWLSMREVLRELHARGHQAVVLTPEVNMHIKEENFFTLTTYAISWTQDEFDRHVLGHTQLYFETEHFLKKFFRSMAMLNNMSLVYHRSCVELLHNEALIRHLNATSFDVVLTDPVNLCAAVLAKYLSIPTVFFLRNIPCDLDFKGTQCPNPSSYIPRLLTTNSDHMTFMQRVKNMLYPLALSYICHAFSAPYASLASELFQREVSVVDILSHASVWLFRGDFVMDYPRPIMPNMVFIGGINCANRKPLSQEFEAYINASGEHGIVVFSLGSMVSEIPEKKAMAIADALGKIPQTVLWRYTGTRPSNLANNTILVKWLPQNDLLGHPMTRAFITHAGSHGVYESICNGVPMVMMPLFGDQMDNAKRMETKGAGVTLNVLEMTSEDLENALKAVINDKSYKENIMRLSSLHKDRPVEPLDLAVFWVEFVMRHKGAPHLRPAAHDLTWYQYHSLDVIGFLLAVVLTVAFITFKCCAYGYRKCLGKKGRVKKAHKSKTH
Outline: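 Kinetics used recombinant UGT1A1, 1A3 or 1A8 (0.1 mg protein/mL) with T-5224 at 1–50 μM, 2 mM UDPGA and 60 min at 37°C, in triplicate. G2/G3 were measured by HPLC at 290 nm and fitted to a substrate-inhibition model (Vmax, Km, Ksi). UGT content was quantified by immunoblot, and kcat = Vmax/E0 was derived from it.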

[5] = target: T2, UDP-glucuronosyltransferase 1A8 (Homo sapiens, UniProt Q9HAW9); assay: Drug metabolism assessed as human UGT1A8-mediated T-5224 hydroxyl O-glucuronide formation at 5 to 50 uM after 60 mins in presence of UDP-glucuronic acid by HPLC method; format: ADME; conditions: recombinant enzyme, 1 h
T2 sequence (Q9HAW9 whole entry): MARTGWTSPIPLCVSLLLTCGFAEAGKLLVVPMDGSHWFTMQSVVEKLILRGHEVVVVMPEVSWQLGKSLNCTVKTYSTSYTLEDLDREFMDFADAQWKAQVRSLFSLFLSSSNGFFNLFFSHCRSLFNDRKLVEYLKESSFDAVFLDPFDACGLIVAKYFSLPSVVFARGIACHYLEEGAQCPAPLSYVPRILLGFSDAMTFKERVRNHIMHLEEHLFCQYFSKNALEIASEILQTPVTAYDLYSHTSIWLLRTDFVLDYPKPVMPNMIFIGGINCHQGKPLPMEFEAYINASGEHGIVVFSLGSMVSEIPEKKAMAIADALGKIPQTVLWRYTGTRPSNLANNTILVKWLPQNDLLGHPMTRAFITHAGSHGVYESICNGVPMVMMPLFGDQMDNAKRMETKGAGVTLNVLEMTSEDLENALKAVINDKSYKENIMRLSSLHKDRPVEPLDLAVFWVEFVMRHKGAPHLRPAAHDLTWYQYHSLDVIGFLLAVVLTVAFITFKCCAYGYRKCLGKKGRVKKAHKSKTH

Liver microsome [6] = assay: Drug metabolism in human liver microsomes assessed as T-5224 acyl O-glucuronide formation after 10 to 60 mins by HPLC method; format: ADME
Outline: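 Pooled liver microsomes (0.5 mg/mL) were incubated 10 min. Pooled intestinal microsomes (0.25 mg/mL) ran 10 min at T-5224 10–50 μM and 20 min at 1–5 μM. Buffer was 50 mM Tris-HCl pH 7.5 with 8 mM MgCl2, alamethicin and 2 mM UDPGA, at 37°C, in triplicate. Glucuronides G2/G3 were read by HPLC at 290 nm and fitted for Vmax/Km.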

[7] = Substrate inhibition of T-5224 acyl O-glucuronide formation in human intestinal microsomes after 10 to 60 mins by HPLC method; design: species or system Intestine, Microsome; outline: as §1
Liver microsome [8] = assay: Drug metabolism in pooled human liver microsomes assessed as T-5224 acyl O-glucuronide formation at 10 uM after 10 mins by HPLC method; format: ADME
Outline: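 T-5224 at 10 μM incubated for 10 min at 37°C with UDPGA (2 mM) in pooled liver (0.5 mg protein/mL) or intestinal (0.25 mg protein/mL) microsomes. Buffer was 50 mM Tris-HCl pH 7.5 with 8 mM MgCl2 and alamethicin, after 5 min preincubation. Stopped with acetonitrile; glucuronides quantified by HPLC at 290 nm.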

Vmax (Liver microsome [1]): 305 pmol/min
Km (Liver microsome [2]): 15.7 µM
Ki (Liver microsome [3]): 27 µM
Vmax/Km [4]: 15.5 µL/min
Drug metabolism [5]: metabolite_detected
Km (Liver microsome [6]): 4.93 µM
Ki [7]: 2.64 µM
Drug metabolism (Liver microsome [8]): metabolite_detected
Structure (SMILES): O=C(O)CCc1cc(C(=O)c2ccc(OC3CCCC3)cc2O)ccc1OCc1ccc2c(O)noc2c1
